Legend:
[1] = target: Dual serine/threonine and tyrosine protein kinase (Homo sapiens) (UniProt Q6XUX3); assay: Binding affinity to wild-type human full length RIPK5 (M1 to T929 residues) expressed in mammalian expression system assessed as residual binding level at 1 uM by Kinomescan method relative to control
[2] = target: Serine/threonine-protein kinase MARK1 (Homo sapiens) (UniProt Q9P0L2); assay: Binding affinity to wild-type human partial length MARK1 (Q30 to T341 residues) expressed in bacterial expression system assessed as residual binding level at 1 uM by Kinomescan method relative to control
[3] = Cmax in mouse at 2 mg/kg, iv; assay type: ADME, organism-based; set-up: dose 2 mg/kg, route intravenous; conditions: in vivo
[4] = target: Cyclin-dependent kinase 3 (Homo sapiens) (UniProt Q00526); assay: Binding affinity to wild-type human full length CDK3 (M1 to H305 residues) expressed in bacterial expression system assessed as residual binding level at 1 uM by Kinomescan method relative to control
[5] = target: Ribosomal protein S6 kinase alpha-2 (Homo sapiens) (UniProt Q15349); assay: Binding affinity to wild-type human partial length N-terminal RSK3 kinase domain 1 (M1 to Q385 residues) expressed in bacterial expression system assessed as residual binding level at 1 uM by Kinomescan method relative to control
[6] = target: Homeodomain-interacting protein kinase 3 (Homo sapiens) (UniProt Q9H422); assay: Binding affinity to wild-type human partial length HIPK3 (M153 to N562 residues) expressed in mammalian expression system assessed as residual binding level at 1 uM by Kinomescan method relative to control
[7] = target: Tyrosine-protein kinase Blk (Homo sapiens, UniProt P51451); assay: Inhibition of recombinant full length His-tagged human Blk cytoplasmic domain expressed in Baculovirus expression system by Z-LYTE assay
[8] = target: Cyclin-dependent kinase 13 (Homo sapiens) (UniProt Q14004); assay: Binding affinity to wild-type human partial length CDC2L5 (H675 to S1054 residues) expressed in mammalian expression system assessed as residual binding level at 1 uM by Kinomescan method relative to control
[9] = target: Mitogen-activated protein kinase kinase kinase kinase 4 (Homo sapiens) (UniProt O95819); assay: Binding affinity to wild-type human partial length MAP4K4 (M1 to R310 residues) expressed in bacterial expression system assessed as residual binding level at 1 uM by Kinomescan method relative to control
[10] = target: Serine/threonine-protein kinase pim-3 (Homo sapiens) (UniProt Q86V86); assay: Binding affinity to wild-type human partial length PIM3 (G16 to A317 residues) expressed in bacterial expression system assessed as residual binding level at 1 uM by Kinomescan method relative to control
[11] = target: Mast/stem cell growth factor receptor Kit (Homo sapiens) (UniProt P10721); assay: Binding affinity to wild-type human partial length autoinhibited KIT (Y545 to D952 residues) expressed in mammalian expression system assessed as residual binding level at 1 uM by Kinomescan method relative to control
[12] = target: Fibroblast growth factor receptor 2 (Homo sapiens) (UniProt P21802); assay: Binding affinity to wild-type human partial length FGFR2 (D457 to E769 residues) expressed in bacterial expression system assessed as residual binding level at 1 uM by Kinomescan method relative to control
[13] = target: Mitogen-activated protein kinase kinase kinase 13 (Homo sapiens) (UniProt O43283); assay: Binding affinity to wild-type human full length LZK (M1 to W966 residues) expressed in mammalian expression system assessed as residual binding level at 1 uM by Kinomescan method relative to control
Procedure, shortened: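 Single-point kinome-wide KINOMEscan binding panel, test compound at 1 μM, run by the provider's standard protocol.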

[14] = target: Serine/threonine-protein kinase Nek1 (Homo sapiens) (UniProt Q96PY6); assay: Binding affinity to wild-type human partial length NEK1 (M1 to K278 residues) expressed in bacterial expression system assessed as residual binding level at 1 uM by Kinomescan method relative to control
[15] = target: Serine/threonine-protein kinase 35 (Homo sapiens) (UniProt Q8TDR2); assay: Binding affinity to wild-type human partial length STK35 (G182 to A534 residues) expressed in bacterial expression system assessed as residual binding level at 1 uM by Kinomescan method relative to control
[16] = target: Serine/threonine-protein kinase MRCK alpha (Homo sapiens) (UniProt Q5VT25); assay: Binding affinity to wild-type human partial length MRCKA (L57 to V418 residues) expressed in bacterial expression system assessed as residual binding level at 1 uM by Kinomescan method relative to control
[17] = target: Hormonally up-regulated neu tumor-associated kinase (Homo sapiens) (UniProt P57058); assay: Binding affinity to wild-type human partial length HUNK (A31 to K354 residues) expressed in bacterial expression system assessed as residual binding level at 1 uM by Kinomescan method relative to control
[18] = target: Bone morphogenetic protein receptor type-1A (Homo sapiens) (UniProt P36894); assay: Binding affinity to wild-type human partial length BMPR1A (Q214 to I532 residues) expressed in bacterial expression system assessed as residual binding level at 1 uM by Kinomescan method relative to control
[19] = tested on: Epidermal growth factor receptor (Homo sapiens), P00533 [G719S]; assay: Binding affinity to human partial length EGFR G719S mutant (R669 to V1011 residues) expressed in bacterial expression system assessed as residual binding level at 1 uM by Kinomescan method relative to control
Procedure, shortened: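 Kinome-wide selectivity panel run by the KINOMEscan method, with the test compound at a single concentration of 1 μM. Wild-type and mutant kinases were profiled in the same screen.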

[20] = target: Serine/threonine-protein kinase SIK1 (Homo sapiens) (UniProt P57059); assay: Binding affinity to wild-type human partial length SIK (M1 to Y304 residues) expressed in bacterial expression system assessed as residual binding level at 1 uM by Kinomescan method relative to control
[21] = target: Tyrosine-protein kinase Mer (Homo sapiens) (UniProt Q12866); assay: Binding affinity to wild-type human partial length MERTK (R557 to L884 residues) expressed in bacterial expression system assessed as residual binding level at 1 uM by Kinomescan method relative to control
[22] = target: Casein kinase II subunit alpha' (Homo sapiens) (UniProt P19784); assay: Binding affinity to wild-type human full length CSNK2A2 (M1 to R350 residues) expressed in mammalian expression system assessed as residual binding level at 1 uM by Kinomescan method relative to control
[23] = target: Tyrosine-protein kinase Fer (Homo sapiens) (UniProt P16591); assay: Binding affinity to wild-type human partial length FER (S542 to T822 residues) expressed in bacterial expression system assessed as residual binding level at 1 uM by Kinomescan method relative to control
[24] = target: Ephrin type-A receptor 2 (Homo sapiens) (UniProt P29317); assay: Binding affinity to wild-type human partial length EPHA2 (T593 to V891 residues) expressed in bacterial expression system assessed as residual binding level at 1 uM by Kinomescan method relative to control
Insulin receptor = Insulin receptor (Homo sapiens, UniProt P06213); assay: Binding affinity to wild-type human partial length INSR (P997 to E1318 residues) expressed in mammalian expression system assessed as residual binding level at 1 uM by Kinomescan method relative to control

Q: What does the source list for C=CC(=O)Nc1cc(Nc2ncc(Cl)c(Nc3ccccc3S(=O)(=O)C(C)C)n2)c(OC)cc1N(C)CCN(C)C?
A: Activity [1]: 60%; Activity [2]: 40%; Cmax [3]: 882 ng/mL; Activity [4]: 94%; Activity [5]: 5.6%; Activity [6]: 87%; IC50 [7]: 8 nM; Activity [8]: 91%; Activity [9]: 87%; Activity [10]: 96%; Activity [11]: 66%; Activity [12]: 15%; Activity [13]: 73%; Activity [14]: 68%; Activity [15]: 71%; Activity [16]: 97%; Activity [17]: 39%; Activity [18]: 65%; Activity [19]: 0%; Activity [20]: 67%; Activity [21]: 2.7%; Activity [22]: 100%; Activity [23]: 0%; Activity [24]: 75%; Activity (Insulin receptor): 0%

From ChEMBL document CHEMBL4382192, “Discovery of a potent dual ALK and EGFR T790M inhibitor” (Eur J Med Chem, 2017)
